Experimental data from ChEMBL document CHEMBL3286372, “Design, synthesis and structure-activity relationship of novel semi-synthetic flavonoids as antiproliferative agents” (2014).

Legend:
[1] = Growth inhibition of human OVCAR4 cells after 48 hrs by coulter counting analysis; assay type: functional; conditions: OVCAR-4, 48 h
How it was run: (§1)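 Five-dose NCI-60 follow-up, 0.01–100 µM, made from DMSO stock in buffered saline (final DMSO <1%), in duplicate wells. Cells in RPMI 1640 with 10% FBS at 6×10^4 cells/ml, 37 °C, 5% CO2, 48 h. Cells diluted tenfold in saline, Coulter-counted and corrected for dilution. GI50, TGI and LC50 taken from log concentration–percent growth curves.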

[2] = Growth inhibition of human OVCAR5 cells after 48 hrs by coulter counting analysis; assay type: functional; conditions: OVCAR-5, 48 h; how it was run: as §1
[3] = Growth inhibition of human NCI-ADR-RES cells after 48 hrs by coulter counting analysis; assay type: functional; how it was run: as §1
SK-OV-3 = assay: Growth inhibition of human SKOV3 cells after 48 hrs by coulter counting analysis; assay type: functional; conditions: SK-OV-3, 48 h; how it was run: as §1
A498 = assay: Growth inhibition of human A498 cells after 48 hrs by coulter counting analysis; assay type: functional; conditions: A498, 48 h
How it was run: (§2)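 NCI five-dose screen at 0.01-100 µM, diluted from DMSO stocks in buffered saline (final DMSO <1%). Cells at 6×10^4 cells/ml in RPMI 1640 with 10% FBS, in duplicate wells, at 37 °C under 5% CO2 for 48 h. Cells diluted tenfold in saline and Coulter-counted. GI50, TGI and LC50 taken from log concentration-growth inhibition curves.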

ACHN = assay: Growth inhibition of human ACHN cells after 48 hrs by coulter counting analysis; assay type: functional; how it was run: as §2
CAKI-1 = assay: Growth inhibition of human CAKI-1 cells after 48 hrs by coulter counting analysis; assay type: functional; conditions: CAKI-1, 48 h; how it was run: as §2
[4] = Growth inhibition of human RXF393 cells after 48 hrs by coulter counting analysis; assay type: functional; conditions: RXF 393, 48 h; how it was run: as §1
SN12C = assay: Growth inhibition of human SN12C cells after 48 hrs by coulter counting analysis; assay type: functional; how it was run: as §1
TK-10 = assay: Growth inhibition of human TK10 cells after 48 hrs by coulter counting analysis; assay type: functional; conditions: TK-10, 48 h
How it was run: (§3)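 NCI five-dose screen, 0.01-100 µM, from DMSO stocks diluted in buffer saline (final DMSO <1%). Cells grown in RPMI 1640 + 10% FBS, seeded at 6×10^4 cells/ml, in duplicate wells. Exposure 48 h at 37 °C, 5% CO2. Cells diluted 10-fold in saline and counted by Coulter counter. GI50 derived from log concentration–percent growth inhibition curves. Controls carried matching PBS/saline/DMSO.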

[5] = Growth inhibition of human UO31 cells after 48 hrs by coulter counting analysis; assay type: functional; conditions: UO-31, 48 h; how it was run: as §3
DU-145 = assay: Growth inhibition of human DU145 cells after 48 hrs by coulter counting analysis; assay type: functional; conditions: DU-145, 48 h; how it was run: as §2
MCF7 = assay: Growth inhibition of human MCF7 cells after 48 hrs by coulter counting analysis; assay type: functional; conditions: MCF7, 48 h; how it was run: as §2
MDA-MB-231 = assay: Growth inhibition of human MDA-MB-231 cells after 48 hrs by coulter counting analysis; assay type: functional; conditions: MDA-MB-231, 48 h; how it was run: as §2
T47D = assay: Growth inhibition of human T47D cells after 48 hrs by coulter counting analysis; assay type: functional; how it was run: as §1
[6] = molecular target: Cyclin-dependent kinase 4/cyclin D1 (Homo sapiens) (UniProt P11802+P24385); assay: Inhibition of CDK4/Cyclin D1 (unknown origin) at 20 uM after 30 mins by scintillation counting analysis relative to control; assay type: protein-complex assay
How it was run: (§4)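 Recombinant kinases, cloned, expressed and purified in-house. Radiometric ³³P-ATP assay with kinase at ~10-50 nM final and 1-5 µg peptide or protein substrate. Compound at 20 µM final, in duplicate. Reaction started by adding ATP, run 30 min at ambient temperature, then spotted on P81 phosphocellulose. Plates washed in 1% phosphoric acid and counted by scintillation. No-substrate blank subtracted. Result is mean % activity change versus DMSO control.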

[7] = molecular target: Glycogen synthase kinase-3 beta (Homo sapiens) (UniProt P49841); assay: Inhibition of GSK-3beta (unknown origin) at 20 uM after 30 mins by scintillation counting analysis relative to control; how it was run: as §4
Sequence of Glycogen synthase kinase-3 beta (Homo sapiens) (P49841 whole entry, looked up): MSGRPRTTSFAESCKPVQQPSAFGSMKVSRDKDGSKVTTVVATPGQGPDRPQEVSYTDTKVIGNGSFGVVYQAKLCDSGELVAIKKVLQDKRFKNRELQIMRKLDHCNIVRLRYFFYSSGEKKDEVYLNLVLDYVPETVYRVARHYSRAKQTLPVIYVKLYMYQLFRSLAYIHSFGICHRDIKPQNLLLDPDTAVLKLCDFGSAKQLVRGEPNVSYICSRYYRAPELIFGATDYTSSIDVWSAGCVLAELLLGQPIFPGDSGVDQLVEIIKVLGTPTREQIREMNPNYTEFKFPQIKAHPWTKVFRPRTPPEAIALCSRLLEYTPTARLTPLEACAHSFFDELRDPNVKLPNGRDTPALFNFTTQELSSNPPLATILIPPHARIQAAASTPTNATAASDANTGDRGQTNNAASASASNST

K562 = assay: Growth inhibition of human K562 cells after 48 hrs by coulter counting analysis; assay type: functional; conditions: K562, 48 h; how it was run: as §2
RPMI-8226 = assay: Growth inhibition of human RPMI8226 cells after 48 hrs by coulter counting analysis; assay type: functional; conditions: RPMI-8226, 48 h; how it was run: as §1
[8] = Growth inhibition of human EKVX cells after 48 hrs by coulter counting analysis; assay type: functional; how it was run: as §2
[9] = Growth inhibition of human HOP92 cells after 48 hrs by coulter counting analysis; assay type: functional; conditions: HOP-92, 48 h; how it was run: as §2
NCI-H226 = assay: Growth inhibition of human NCI-H226 cells after 48 hrs by coulter counting analysis; assay type: functional; conditions: NCI-H226, 48 h; how it was run: as §1
NCI-H23 = assay: Growth inhibition of human NCI-H23 cells after 48 hrs by coulter counting analysis; assay type: functional; conditions: NCI-H23, 48 h; how it was run: as §1
NCI-H460 = assay: Growth inhibition of human NCI-H460 cells after 48 hrs by coulter counting analysis; assay type: functional; conditions: NCI-H460, 48 h; how it was run: as §1
NCI-H522 = assay: Growth inhibition of human NCI-H522 cells after 48 hrs by coulter counting analysis; assay type: functional; conditions: NCI-H522, 48 h; how it was run: as §1
HCT-116 = assay: Growth inhibition of human HCT116 cells after 48 hrs by coulter counting analysis; assay type: functional; conditions: HCT-116, 48 h; how it was run: as §2
[10] = Growth inhibition of human HCT15 cells after 48 hrs by coulter counting analysis; assay type: functional; conditions: HCT-15, 48 h; how it was run: as §2
KM12 = assay: Growth inhibition of human KM12 cells after 48 hrs by coulter counting analysis; assay type: functional; conditions: KM12, 48 h; how it was run: as §2
SW-620 = assay: Growth inhibition of human SW620 cells after 48 hrs by coulter counting analysis; assay type: functional; conditions: SW-620, 48 h; how it was run: as §1
SNB-19 = assay: Growth inhibition of human SNB19 cells after 48 hrs by coulter counting analysis; assay type: functional; conditions: SNB-19, 48 h; how it was run: as §1
U-251 = assay: Growth inhibition of human U251 cells after 48 hrs by coulter counting analysis; assay type: functional; conditions: U-251, 48 h; how it was run: as §3
[11] = Growth inhibition of human LOXIMVI cells after 48 hrs by coulter counting analysis; assay type: functional; conditions: LOX IMVI; how it was run: as §2
M14 = assay: Growth inhibition of human M14 cells after 48 hrs by coulter counting analysis; assay type: functional; conditions: M14, 48 h; how it was run: as §2
MDA-MB-435 = assay: Growth inhibition of human MDA-MB-435 cells after 48 hrs by coulter counting analysis; assay type: functional; conditions: MDA-MB-435, 48 h; how it was run: as §2
SK-MEL-2 = assay: Growth inhibition of human SK-MEL-2 cells after 48 hrs by coulter counting analysis; assay type: functional; conditions: SK-MEL-2, 48 h; how it was run: as §1
SK-MEL-28 = assay: Growth inhibition of human SK-MEL-28 cells after 48 hrs by coulter counting analysis; assay type: functional; conditions: SK-MEL-28, 48 h; how it was run: as §1
[12] = Growth inhibition of human UACC257 cells after 48 hrs by coulter counting analysis; assay type: functional; conditions: UACC-257, 48 h; how it was run: as §3
IGROV-1 = assay: Growth inhibition of human IGROV1 cells after 48 hrs by coulter counting analysis; assay type: functional; conditions: IGROV-1, 48 h; how it was run: as §2
[13] = Growth inhibition of human OVCAR3 cells after 48 hrs by coulter counting analysis; assay type: functional; conditions: OVCAR-3, 48 h; how it was run: as §1

Row | Structure (SMILES) | GI50 [1] | GI50 [2] | GI50 [3] | GI50 (SK-OV-3) | GI50 (A498) | GI50 (ACHN) | GI50 (CAKI-1) | GI50 [4] | GI50 (SN12C) | GI50 (TK-10) | GI50 [5] | GI50 (DU-145) | GI50 (MCF7) | GI50 (MDA-MB-231) | GI50 (T47D) | inhibition [6] | inhibition [7] | GI50 (K562) | GI50 (RPMI-8226) | GI50 [8] | other results
1 | C=CCc1c2c(c(OC)c3ccoc13)C(=O)/C(=C/c1ccccc1OC)O2 | 3.34 µM | 3.57 µM | 2820 nM | 5.45 µM | 5.81 µM | 4.32 µM | 3150 nM | 2470 nM | 4.85 µM | 6.5 µM | 4.98 µM | 3.19 µM | 2920 nM | 4.59 µM | 4.34 µM | 9% | 56% | 3.51 µM | 3.51 µM | 4.41 µM | GI50 [9]: 2070 nM; GI50 (NCI-H226): 3220 nM; GI50 (NCI-H23): 2880 nM; GI50 (NCI-H460): 3.46 µM; GI50 (NCI-H522): 3160 nM; GI50 (HCT-116): 3.29 µM; GI50 [10]: 3.6 µM; GI50 (KM12): 3.49 µM; GI50 (SW-620): 4.24 µM; GI50 (SNB-19): 5.83 µM; GI50 (U-251): 3530 nM; GI50 [11]: 3130 nM; GI50 (M14): 8.19 µM; GI50 (MDA-MB-435): 3120 nM; GI50 (SK-MEL-2): 6.06 µM; GI50 (SK-MEL-28): 5.21 µM; GI50 [12]: 6.41 µM; GI50 (IGROV-1): 5.27 µM; GI50 [13]: 3280 nM
2 | C=CCc1c(O)c(C(=O)/C=C/c2ccc(Cl)cc2)c(OC)c2ccoc12 | 2.77 µM | 2.8 µM | 2230 nM | 5.96 µM | 2.77 µM | 2.31 µM | 2610 nM | 1720 nM | 4.96 µM | 3.62 µM | 2.88 µM | 3.85 µM | 2510 nM | 4.3 µM | 3.29 µM | 0% | 80% | 3.25 µM | 3.04 µM | 7.23 µM | GI50 [9]: 1690 nM; GI50 (NCI-H226): 1520 nM; GI50 (NCI-H23): 2780 nM; GI50 (NCI-H460): 3.2 µM; GI50 (NCI-H522): 1880 nM; GI50 (HCT-116): 2.74 µM; GI50 [10]: 3.4 µM; GI50 (KM12): 3.72 µM; GI50 (SW-620): 2.56 µM; GI50 (SNB-19): 2.85 µM; GI50 (U-251): 2300 nM; GI50 [11]: 1630 nM; GI50 (M14): 5.08 µM; GI50 (MDA-MB-435): 2060 nM; GI50 (SK-MEL-2): 3.97 µM; GI50 (SK-MEL-28): 2.32 µM; GI50 [12]: 2.39 µM; GI50 (IGROV-1): 3.46 µM; GI50 [13]: 1970 nM
